In ChEMBL document CHEMBL1649139, “A novel gene, erm(41), confers inducible macrolide resistance to clinical isolates of Mycobacterium abscessus but is absent from Mycobacterium chelonae” (2009):

How the values were obtained:
Assay type in all cases: functional
[1] = tested on: Mycobacteroides abscessus; test: Antimicrobial activity against Mycobacterium abscessus isolate MC720 at day 3 by broth microdilution method; conditions: isolate MC720, 72 h
Procedure, shortened: (§1)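 Clarithromycin MIC by broth microdilution following CLSI guidelines. Before testing, organisms were preincubated for 3 days in medium alone or in clarithromycin or erythromycin (0.01–1 μg/ml), long enough for at least two generations judged by turbidity increase. MICs were read on day 3 and again on extended incubation out to day 14.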

[2] = tested on: Mycobacteroides abscessus; test: Antimicrobial activity against Mycobacterium abscessus isolate MC720 at day 14 preincubated with 0.1 ug/ml for 3 days by broth microdilution method; procedure, shortened: as §1
[3] = tested on: Mycobacteroides abscessus; test: Antimicrobial activity against Mycobacterium abscessus isolate MC1448 at day 7 preincubated with 0.1 ug/ml erythromycin for 3 days by broth microdilution method; procedure, shortened: as §1
[4] = tested on: Mycobacteroides abscessus; test: Antimicrobial activity against Mycobacterium abscessus isolate MC1028 at day 14 preincubated with 0.1 ug/ml for 3 days by broth microdilution method
Procedure, shortened: (§2)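 Clarithromycin MIC by CLSI-conforming broth microdilution. Before testing, cultures were preincubated for 3 days, either in medium alone or in clarithromycin or erythromycin (tested range 0.01–1 μg/ml). Preincubation ran for at least two generations, judged by turbidity increase. Plates were read on day 3 and on extended incubation at days 5 to 14.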

[5] = tested on: Mycobacteroides abscessus; test: Antimicrobial activity against Mycobacterium abscessus isolate MAB30 at day 7 preincubated with 0.1 ug/ml erythromycin for 3 days by broth microdilution method; procedure, shortened: as §2
[6] = tested on: Mycobacteroides abscessus; test: Antimicrobial activity against Mycobacterium abscessus isolate MC958 at day 7 preincubated with 0.1 ug/ml erythromycin for 3 days by broth microdilution method
[7] = tested on: Mycobacteroides abscessus; test: Antimicrobial activity against Mycobacterium abscessus isolate MC879 at day 14 preincubated with 0.1 ug/ml for 3 days by broth microdilution method
Procedure, shortened: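 To test inducible resistance, cultures were preincubated for 3 days in clarithromycin or erythromycin, within 0.01–1 μg/ml. The period was set so cultures passed at least two generations, judged by turbidity increase. Clarithromycin MIC was then determined by CLSI-conforming broth microdilution and read on the stated day, from day 3 up to 14.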

[8] = tested on: Mycobacteroides abscessus; test: Antimicrobial activity against Mycobacterium abscessus isolate MC879-2 at day 5 preincubated with 0.1 ug/ml erythromycin for 3 days by broth microdilution method
[9] = tested on: Mycobacteroides abscessus; test: Antimicrobial activity against Mycobacterium abscessus isolate MAB30 at day 5 preincubated with 0.1 ug/ml erythromycin for 3 days by broth microdilution method; procedure, shortened: as §2
[10] = tested on: Mycobacteroides abscessus; test: Antimicrobial activity against Mycobacterium abscessus isolate MC723 at day 14 preincubated with 0.1 ug/ml for 3 days by broth microdilution method; procedure, shortened: as §1

SMILES: CC[C@H]1OC(=O)[C@H](C)[C@@H](O[C@H]2C[C@@](C)(OC)[C@@H](O)[C@H](C)O2)[C@H](C)[C@@H](O[C@@H]2O[C@H](C)C[C@H](N(C)C)[C@H]2O)[C@](C)(OC)C[C@@H](C)C(=O)[C@H](C)[C@@H](O)[C@]1(C)O [CLARITHROMYCIN]
- MIC [1]: ≤ 0.5 µg/mL
- MIC [2]: > 32 µg/mL
- MIC [3]: > 32 µg/mL
- MIC [4]: ≤ 0.5 µg/mL
- MIC [5]: ≤ 0.5 µg/mL
- MIC [6]: > 32 µg/mL
- MIC [7]: > 32 µg/mL
- MIC [8]: > 32 µg/mL
- MIC [9]: ≤ 0.5 µg/mL
- MIC [10]: > 32 µg/mL
